# Legend:
# EMT6 [1] = assay: Growth inhibitory potency against NTR-Transfected (nitroreductase) mouse mammary cell line known as EMT6-NTRpuro cell line; format: functional, cell-based
# How it was run: (§1)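 Log-phase cells were seeded in αMEM with 5% FBS at 50–800 cells/well and grown for 18 h. Prodrug was added from DMSO stock diluted in medium and left for 18 h, then washed out. Regrowth lasted 3 days for V79 and EMT6 lines and 4 days for WiDr and Skov3 lines. Cell density was read by sulforhodamine B staining. IC50 was interpolated as 50% of control absorbance on the same plate. Ratio = IC50 of parental (NTR-ve) line / IC50 of NTR-transfected line.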
# WiDr-NTR = assay: Growth inhibitory potency against NTR-Transfected (nitroreductase) human colon cell line known as WiDr-NTRneo cell line; format: functional, cell-based; how it was run: as §1
# EMT6 [2] = assay: Ratio of growth inhibition of NTR-transfected mouse mammary cell line to that of parental cell line (IC50 (NTR-)/IC50 (NTR+); format: functional; how it was run: as §1
# [3] = Ratio of growth inhibition of NTR-transfected human colon cell line to that of parental cell line (IC50 (NTR-)/IC50 (NTR+); format: functional; how it was run: as §1
# [4] = Solubility in culture medium; format: physicochemical
# How it was run: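 Solubility limit (mM) determined in cell culture medium.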
# [5] = Partition coefficient (logP); format: physicochemical; settings: octanol/water
# How it was run: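 Partition measured between n-octanol and water.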
# SK-OV-3 [6] = assay: Growth inhibitory potency against NTR-Transfected (nitroreductase) human ovarian cell line known as SKOV3-NTR neo cell line; format: functional, cell-based; how it was run: as §1
# SK-OV-3 [7] = assay: Ratio of growth inhibition of NTR-transfected human ovarian cell line to that of parental cell line (IC50 (NTR-)/IC50 (NTR+); format: functional; how it was run: as §1
# V79 [8] = assay: Growth inhibitory potency against NTR-Transfected (nitroreductase) chinese hamster fibroblast known as V79-NTRpuro cell line; format: functional, cell-based; settings: Cricetulus griseus; how it was run: as §1
# Mus musculus [9] = assay: In vivo median growth delay against CD-1 nude mice bearing WiDr-nitroreductase tumors at a dose 200 (umol/kg); format: functional
# WiDr [10] = assay: Effective concentration of 10% cell survival for targets in WiDr MCL (multicellular layer) cocultures; format: functional, Homo sapiens
# How it was run: (§2)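 WiDr multicellular layers were grown on collagen-coated inserts for 6 days. Cocultures held 10% WiDr-NTRneo activators and 90% WiDr targets; the other layers held targets only. Layers were exposed to prodrug over a range of concentrations for 5 h at 37 °C, stirred, under 5% CO2/95% O2. Cells were plated clonogenically, with activators selected in 0.3 mg/mL G418. After 14 days, colonies of more than 50 cells were counted and the concentration giving 10% survival was derived.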
# V79 [11] = assay: Effective concentration of 10% cell survival for targets in V79 MCL (multicellular layer) cocultures; format: functional, Cricetulus griseus
# How it was run: (§3)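 V79 multicellular layers were grown on collagen-coated microporous inserts for 3 days, stirred, under 5% CO2/air. Cocultures held 3% V79-NTRpuro activators and 97% V79oua targets; the other layers held targets only. Layers were exposed to prodrug over a concentration range for 5 h at 37 °C under 5% CO2/95% O2. Cells were then plated clonogenically in 1 mM ouabain (targets) or 15 µM puromycin (activators). After 6 days, colonies of more than 50 cells were counted and the concentration giving 10% survival was taken.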
# Mus musculus [12] = assay: In vivo activity against WiDr-nitroreductase tumors in mice at a dose of 200 (umol/kg); 12/53; format: functional
# V79 [13] = assay: Effective concentration of 10% cell survival for targets in V79 MCL (multicellular layer) grown from targets; format: functional, Cricetulus griseus; how it was run: as §3
# WiDr [14] = assay: Effective concentration of 10% cell survival for targets in WiDr MCL (multicellular layer) grown from targets; format: functional, Homo sapiens; how it was run: as §2
# WiDr [15] = assay: Effective concentration of 10% cell survival for activators in WiDr MCL (multicellular layer) cocultures; format: functional, Homo sapiens; how it was run: as §2
# Mus musculus [16] = assay: In vivo activity against WiDr-nitroreductase tumors in mice at a dose of 200 (umol/kg); 31/53; format: functional
# V79 [17] = assay: Effective concentration of 10% cell survival for activators in V79 MCL (multicellular layer) cocultures; format: functional, Cricetulus griseus; how it was run: as §3
# Mus musculus [18] = assay: In vivo activity against WiDr-nitroreductase tumors in mice at a dose of 300 (umol/kg); 1/7; format: functional
# Mus musculus [19] = assay: In vivo median growth delay against CD-1 nude mice bearing WiDr-nitroreductase tumors at a dose 300 (umol/kg); format: functional
# Mus musculus [20] = assay: In vivo activity against WiDr-nitroreductase tumors in mice at a dose of 300 (umol/kg); 0/7; format: functional
# Mus musculus [21] = assay: In vivo median growth delay against CD-1 nude mice bearing WiDr-nitroreductase tumors at a dose 1000 (umol/kg); format: functional
# Mus musculus [22] = assay: In vivo activity against WiDr-nitroreductase tumors in mice at a dose of 1000 (umol/kg); 1/7; format: functional
# Mus musculus [23] = assay: In vivo activity against WiDr-nitroreductase tumors in mice at a dose of 1000 (umol/kg); 2/7; format: functional
SMILES,IC50 (EMT6 [1]) [nM],IC50 (WiDr-NTR) [nM],Ratio (EMT6 [2]),Ratio [3],solubility [4] [µM],logP ([5]; read-out: logP),IC50 (SK-OV-3 [6]) [nM],Ratio (SK-OV-3 [7]),IC50 (V79 [8]) [nM],Tc (WiDr [10]) [µM],Tc (V79 [11]) [µM],T (V79 [13]) [µM],T (WiDr [14]) [µM],Ac (WiDr [15]) [µM],Ac (V79 [17]) [µM],also measured
CS(=O)(=O)c1cc([N+](=O)[O-])c(N2CC2)cc1C(=O)NCC(O)CO (stereo not given),84500,281000,32,10,4150,-0.96,160000,26,132000,,,,,,,
CS(=O)(=O)c1cc([N+](=O)[O-])c(C(N)=O)cc1N1CC1,11000,22000,25,10,780,-0.3,21800,19,40000,,,,,,,
O=C(NCCCCN1CCOCC1)c1cc(N2CC2)c([N+](=O)[O-])cc1[N+](=O)[O-],60,310,12170,93,5600,-0.48,300,513,210,,,,,,,
NC(=O)c1cc(N2CC2)c([N+](=O)[O-])cc1[N+](=O)[O-] [TRETAZICAR],,1140,947,51.1,,,640,317,,252,173,1400,513,33,23,Growth delay (Mus musculus [9]): >87 days; logP [5]: 0.14; Deaths (Mus musculus [12]): 12; Cures (Mus musculus [16]): 31
NC(=O)c1ccc([N+](=O)[O-])c(N2CC2)c1,41400,62400,2.8,1.6,430,0.47,61000,1.6,61500,,,,,,,
O=C(NCCN1CCOCC1)c1cc(N2CC2)c([N+](=O)[O-])cc1[N+](=O)[O-],53,720,4020,183,1800,0.31,450,1100,150,105,470,1600,680,8.5,11.5,Cures (Mus musculus [18]): 1; Growth delay (Mus musculus [19]): 35 days; Deaths (Mus musculus [20]): 0
O=C(NCC(O)CO)c1cc(N2CC2)c([N+](=O)[O-])cc1[N+](=O)[O-] (stereo not given),1100,3700,86.5,49,22000,-1.04,2300,83.7,710,320,840,1595,540,28,26,Growth delay (Mus musculus [21]): >86 days; Deaths (Mus musculus [22]): 1; Cures (Mus musculus [23]): 2
NC(=O)c1c([N+](=O)[O-])ccc(N2CC2)c1[N+](=O)[O-],27000,58200,9.2,5.9,2700,-0.17,65800,9.6,135000,,,,,,,
O=C(NCCn1ccnc1)c1cc(N2CC2)c([N+](=O)[O-])cc1[N+](=O)[O-],290,1100,278,41.5,1100,-0.48,580,105,310,,,,,,,
